# Results reported in article PMC7987787 (Nuclear medicine and biology, 2021).
# “And” between values parts separate entries of the source, which are not always exact repeats. Identical values can stand only once. Like-named read-outs stand apart in the source and are kept apart here.
# Tests used:
# PSMA = PSMA (Homo sapiens, UniProt Q04609); assay: PSMA inhibition assay; type: biochemical
# How it was run: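 LNCaP cell extract as enzyme source, incubated with the inhibitor at various amounts plus 4 μM NAAG for 120 min. Glutamate released was detected with Amplex Red glutamic acid working solution over 60 min, fluorescence ex 530/em 560 nm. […] Triplicate; known PSMA inhibitor as positive control.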
# [1] = tested on: PC-3 PIP and PC-3 flu xenografts; conditions: SCID mice
# [2] = tested on: PSMA+ PC-3 PIP xenografts; conditions: cited from earlier work
# [3] = Phase II trial, 3 months after treatment; cited from earlier work
# Sequence of PSMA (Q04609 whole entry): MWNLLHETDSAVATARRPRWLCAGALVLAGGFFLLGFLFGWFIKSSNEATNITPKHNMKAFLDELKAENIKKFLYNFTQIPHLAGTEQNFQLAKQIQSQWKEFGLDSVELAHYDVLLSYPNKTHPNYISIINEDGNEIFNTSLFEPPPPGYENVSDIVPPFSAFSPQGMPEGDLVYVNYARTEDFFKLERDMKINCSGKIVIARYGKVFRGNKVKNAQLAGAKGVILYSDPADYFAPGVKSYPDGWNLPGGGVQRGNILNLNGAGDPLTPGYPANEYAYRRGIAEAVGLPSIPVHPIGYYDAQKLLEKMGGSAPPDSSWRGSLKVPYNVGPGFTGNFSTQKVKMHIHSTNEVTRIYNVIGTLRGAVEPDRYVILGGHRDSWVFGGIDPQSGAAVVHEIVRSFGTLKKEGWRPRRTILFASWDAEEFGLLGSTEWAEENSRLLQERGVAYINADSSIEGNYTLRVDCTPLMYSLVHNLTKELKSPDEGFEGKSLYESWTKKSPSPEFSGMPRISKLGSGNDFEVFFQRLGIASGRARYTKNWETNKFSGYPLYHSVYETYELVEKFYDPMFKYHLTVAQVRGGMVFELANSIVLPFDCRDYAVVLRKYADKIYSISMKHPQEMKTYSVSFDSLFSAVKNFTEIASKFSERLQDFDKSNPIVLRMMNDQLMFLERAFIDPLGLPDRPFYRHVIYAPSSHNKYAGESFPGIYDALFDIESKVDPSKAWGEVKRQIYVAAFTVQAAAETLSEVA
smiles,measurement,setting,value
"O=C(O)CC[C@H](NC(=O)N[C@@H](CCC(=O)NCCc1ccc(I)cc1)C(=O)O)C(=O)O [HS-549, (((S)-1-Carboxy-4-((4-iodophenethyl)amino)-4-oxobutyl)carbamoyl)-L-glutamic acid]",IC50,PSMA,0.43 nM
same,Ki,PSMA,0.09 nM
O=C(O)CC[C@H](NC(=O)N[C@@H](CCC(=O)NCCc1ccc([131I])cc1)C(=O)O)C(=O)O [[^131I]HS-549],Percent injected dose per gram: Blood,[1]; 1 h,5.90 ± 1.05 % ID/g
same,Percent injected dose per gram: Bone,[1]; 1 h,0.94 ± 0.36 % ID/g
same,Percent injected dose per gram: Brain,[1]; 1 h,0.26 ± 0.08 % ID/g
same,Percent injected dose per gram: Heart,[1]; 1 h,2.30 ± 0.63 % ID/g
same,Percent injected dose per gram: Kidneys,[1]; 1 h,106 ± 18.9 % ID/g
same,Percent injected dose per gram: Lg. Int.,[1]; 1 h,0.52 ± 0.12 % ID/g
same,Percent injected dose per gram: Liver,[1]; 1 h,21.2± 4.14 % ID/g
same,Percent injected dose per gram: Lungs,[1]; 1 h,4.60 ± 1.09 % ID/g
same,Percent injected dose per gram: Muscle,[1]; 1 h,0.86 ± 0.26 % ID/g
same,Percent injected dose per gram: PC-3 PIP,[1]; 1 h,78.1 ± 19.1 % ID/g
same,Percent injected dose per gram: PC-3 flu,[1]; 1 h,2.21 ± 0.53 % ID/g
same,Percent injected dose per gram: Sm. Int.,[1]; 1 h,1.98 ± 0.30 % ID/g
same,Percent injected dose per gram: Spleen,[1]; 1 h,6.76 ± 3.42 % ID/g
same,Percent injected dose per gram: Stomach,[1]; 1 h,0.92 ± 0.20 % ID/g
same,Percent injected dose per gram: Thyroid,[1]; 1 h,1.17 ± 0.43 % ID/g
same,Thyroid uptake,[1]; 1 h,0.30 ± 0.13 %ID
same,Tumor-to-blood ratio (PSMA+ PC3 PIP),[1]; 1 h,13.3 ± 2.7
same,Tumor-to-kidney ratio (PSMA+ PC3 PIP),[1]; 1 h,0.74 ± 0.15
same,Liver levels relative to co-administered [211At]HS-549,"[1]; 1 h and 2 h, P < 0.05",3–6 fold
same,Percent injected dose per gram: Blood,[1]; 2 h,2.92 ± 0.32 % ID/g
same,Percent injected dose per gram: Bone,[1]; 2 h,0.65 ± 0.25 % ID/g
same,Percent injected dose per gram: Brain,[1]; 2 h,0.18 ± 0.02 % ID/g
same,Percent injected dose per gram: Heart,[1]; 2 h,1.14 ± 0.18 % ID/g
same,Percent injected dose per gram: Kidneys,[1]; 2 h,96.6 ± 39.1 % ID/g
same,Percent injected dose per gram: Lg. Int.,[1]; 2 h,1.32 ± 0.25 % ID/g
same,Percent injected dose per gram: Liver,[1]; 2 h,26.0 ± 3.09 % ID/g
same,Percent injected dose per gram: Lungs,[1]; 2 h,2.73 ± 0.66 % ID/g
same,Percent injected dose per gram: Muscle,[1]; 2 h,0.46 ± 0.12 % ID/g
same,Percent injected dose per gram: PC-3 PIP,[1]; 2 h,74.7 ± 13.1 % ID/g
same,Percent injected dose per gram: PC-3 flu,[1]; 2 h,1.51 ± 0.30 % ID/g
same,Percent injected dose per gram: Sm. Int.,[1]; 2 h,2.42 ± 0.40 % ID/g
same,Percent injected dose per gram: Spleen,[1]; 2 h,2.71 ± 0.85 % ID/g
same,Percent injected dose per gram: Stomach,[1]; 2 h,0.47 ± 0.17 % ID/g
same,Percent injected dose per gram: Thyroid,[1]; 2 h,0.69 ± 0.29 % ID/g
same,Tumor-to-blood ratio (PSMA+ PC3 PIP),[1]; 2 h,26 ± 5.3
same,Tumor-to-kidney ratio (PSMA+ PC3 PIP),[1]; 2 h,0.87 ± 0.30
same,Percent injected dose per gram: Blood,[1]; 21 h,1.39 ± 0.35 % ID/g
same,Percent injected dose per gram: Bone,[1]; 21 h,0.20 ± 0.05 % ID/g
same,Percent injected dose per gram: Brain,[1]; 21 h,0.08 ± 0.02 % ID/g
same,Percent injected dose per gram: Heart,[1]; 21 h,0.41 ± 0.09 % ID/g
same,Percent injected dose per gram: Kidneys,[1]; 21 h,3.13 ± 1.65 % ID/g
same,Percent injected dose per gram: Lg. Int.,[1]; 21 h,0.63 ± 0.39 % ID/g
same,Percent injected dose per gram: Liver,[1]; 21 h,1.86 ± 0.51 % ID/g
same,Percent injected dose per gram: Lungs,[1]; 21 h,0.87 ± 0.27 % ID/g
same,Percent injected dose per gram: Muscle,[1]; 21 h,0.16 ± 0.04 % ID/g
same,Percent injected dose per gram: PC-3 PIP,[1]; 21 h,22.6 ± 22.1 % ID/g
same,Percent injected dose per gram: PC-3 flu,[1]; 21 h,0.44 ± 0.18 % ID/g
same,Percent injected dose per gram: Sm. Int.,[1]; 21 h,0.37 ± 0.06 % ID/g
same,Percent injected dose per gram: Spleen,[1]; 21 h,0.29 ± 0.12 % ID/g
same,Percent injected dose per gram: Stomach,[1]; 21 h,0.14 ± 0.04 % ID/g
same,Percent injected dose per gram: Thyroid,[1]; 21 h,0.36 ± 0.05 % ID/g
same,Thyroid uptake,[1]; 21 h,0.08 ± 0.01 %ID
same,Tumor-to-blood ratio (PSMA+ PC3 PIP),[1]; 21 h,18 ± 19
same,Tumor-to-kidney ratio (PSMA+ PC3 PIP),[1]; 21 h,6.26 ± 4.04
"O=C(O)CC[C@H](NC(=O)N[C@@H](CCCCNC(=O)c1ccc([211At])cc1)C(=O)O)C(=O)O [[^211At]DCABzL, (((S)-1-carboxy-5-(4-[^211At]astinatobenzamido)pentyl)carbamoyl)-L-glutamic acid]","Stomach activity level, range over time points",[2]; %ID/organ,3.8 – 8.2%
same,"Thyroid radioactivity level, range over time points",[2]; %ID/organ,0.5–1.3%
same,Peak uptake in subcutaneous PC3 PSMA+ PIP xenografts,[2],> 30 % ID/g
O=C(O)CC[C@H](NC(=O)N[C@@H](CCC(=O)NCCc1ccc([211At])cc1)C(=O)O)C(=O)O [[^211At]HS-549],Percent injected dose per gram: Blood,[1]; 1 h,5.5 ± 0.8 % ID/g and 5.53 ± 0.84 % ID/g
same,Percent injected dose per gram: Bone,[1]; 1 h,1.49 ± 0.40 % ID/g
same,Percent injected dose per gram: Brain,[1]; 1 h,0.46 ± 0.09 % ID/g
same,Percent injected dose per gram: Heart,[1]; 1 h,4.34 ± 0.96 % ID/g
same,Percent injected dose per gram: Kidneys,[1]; 1 h,46.7 ± 8.2 % ID/g
same,Percent injected dose per gram: Lg. Int.,[1]; 1 h,1.16 ± 0.20 % ID/g
same,Percent injected dose per gram: Liver,[1]; 1 h,7.94 ± 2.15 % ID/g
same,Percent injected dose per gram: Lungs,[1]; 1 h,9.77 ± 1.75 % ID/g
same,Percent injected dose per gram: Muscle,[1]; 1 h,1.11 ± 0.29 % ID/g
same,Percent injected dose per gram: PC-3 PIP,[1]; 1 h,43.2 ± 9.8 % ID/g
same,Percent injected dose per gram: PC-3 flu,[1]; 1 h,3.48 ± 0.53 % ID/g
same,Percent injected dose per gram: Sm. Int.,[1]; 1 h,5.52 ± 1.57 % ID/g
same,Percent injected dose per gram: Spleen,[1]; 1 h,8.79 ± 2.09 % ID/g
same,Percent injected dose per gram: Stomach,[1]; 1 h,7.07 ± 2.24 % ID/g
same,Percent injected dose per gram: Thyroid,[1]; 1 h,3.24 ± 0.56 % ID/g
same,Percent injected dose per gram: Blood,[1]; 2 h,2.8 ± 0.4 % ID/g and 2.87 ± 0.40 % ID/g
same,Percent injected dose per gram: Brain,[1]; 2 h,0.39 ± 0.06 % ID/g
same,Percent injected dose per gram: Heart,[1]; 2 h,3.36 ± 0.59 % ID/g
same,Percent injected dose per gram: Kidneys,[1]; 2 h,40.4 ± 15.5 % ID/g
same,Percent injected dose per gram: Lg. Int.,[1]; 2 h,4.59 ± 0.81 % ID/g
same,Percent injected dose per gram: Liver,[1]; 2 h,4.65 ±1.28 % ID/g
same,Percent injected dose per gram: Lungs,[1]; 2 h,8.24 ± 2.25 % ID/g
same,Percent injected dose per gram: Muscle,[1]; 2 h,0.76 ± 0.18 % ID/g
same,Percent injected dose per gram: PC-3 PIP,[1]; 2 h,42.0 ± 7.16 % ID/g
same,Percent injected dose per gram: PC-3 flu,[1]; 2 h,2.82 ±0.60 % ID/g
same,Percent injected dose per gram: Sm. Int.,[1]; 2 h,3.81 ± 1.24 % ID/g
same,Percent injected dose per gram: Spleen,[1]; 2 h,6.13 ± 1.59 % ID/g
same,Percent injected dose per gram: Stomach,[1]; 2 h,14.3 ± 3.2 % ID/g
same,Percent injected dose per gram: Thyroid,[1]; 2 h,4.11 ± 2.00 % ID/g
same,Percent injected dose per gram: Blood,[1]; 21 h,0.92 ± 0.15 % ID/g
same,Percent injected dose per gram: Bone,[1]; 21 h,0.60 ± 0.17 % ID/g
same,Percent injected dose per gram: Brain,[1]; 21 h,0.17 ± 0.03 % ID/g
same,Percent injected dose per gram: Kidneys,[1]; 21 h,2.60 ± 0.77 % ID/g
same,Percent injected dose per gram: Lg. Int.,[1]; 21 h,0.93 ± 0.41 % ID/g
same,Percent injected dose per gram: Liver,[1]; 21 h,0.89 ± 0.13 % ID/g
same,Percent injected dose per gram: Lungs,[1]; 21 h,4.3 ± 0.7 % ID/g and 4.26 ± 0.72 % ID/g
same,Percent injected dose per gram: Muscle,[1]; 21 h,0.29 ± 0.09 % ID/g
same,Percent injected dose per gram: PC-3 PIP,[1]; 21 h,10.6 ± 9.91 % ID/g
same,Percent injected dose per gram: Sm. Int.,[1]; 21 h,1.28 ± 0.30 % ID/g
same,Percent injected dose per gram: Spleen,[1]; 21 h,2.31 ± 0.67 % ID/g
same,Percent injected dose per gram: Stomach,[1]; 21 h,12.6 ± 6.20 % ID/g
same,Percent injected dose per gram: Thyroid,[1]; 21 h,3.78 ± 0.63 % ID/g
same,"Stomach activity level, range over time points",[1]; %ID/organ,3.2 −8.7 %ID
same,"Thyroid radioactivity level, range over time points","[1]; %ID/organ, all time points",0.8–0.9 %ID
O=C([O-])CN1CCN(CC(=O)[O-])CCN(CC(=O)NCC2CCC(C(=O)N[C@@H](Cc3ccc4ccccc4c3)C(=O)NCCCC[C@H](NC(=O)N[C@@H](CCC(=O)O)C(=O)O)C(=O)O)CC2)CCN(CC(=O)[O-])CC1.[177Lu+3] (some centres unmarked) [^177Lu-labeled PSMA-617],Patients with reductions in tumor volume,[3],about 40%
